According to ChEMBL document CHEMBL1212889, “Novel antifungal agents: triazolopyridines as inhibitors of beta-1,6-glucan synthesis” (Bioorg Med Chem, 2010):
In brackets after ≈: the same amount, converted by molar mass.

Key:
[1] = tested on: Nakaseomyces glabratus; test: Antimicrobial activity against Candida glabrata IFO 0622 by microdilution assay; format: functional
How it was run: (§1)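 CLSI broth microdilution, modified to incubate at 30 °C. MIC-0 is the lowest drug concentration giving an optically clear well. Table footnote: the endpoint was the lowest concentration producing a prominent reduction in turbidity. Drug range 0.004 to 128 µg/mL.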

[2] = tested on: Liver microsomes; test: Metabolic stability in human liver microsomes; format: ADME, Microsome
How it was run: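 Compound at 1 µM final with human liver microsomes (0.5 mg/mL protein) in sodium phosphate buffer pH 7.4, preincubated 20 min at 37 °C. NADPH started the reaction, and MeOH stopped it after 30 min. Samples were centrifuged at 4 °C, and parent loss was measured by LC/MS/MS.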

[3] = tested on: Candida tropicalis; test: Antimicrobial activity against Candida tropicalis TIMM 0313 by microdilution assay; format: functional; how it was run: as §1
[4] = tested on: Candida albicans; test: Antimicrobial activity against Candida albicans ATCC 24433 by microdilution assay; format: functional; how it was run: as §1
[5] = Solubility of the compound at pH 6.8; format: physicochemical; details: buffer
How it was run: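 Water solubility measured at pH 6.8.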

[6] = tested on: Pichia kudriavzevii; test: Antimicrobial activity against Candida krusei TIMM 0269 by microdilution assay; format: functional; how it was run: as §1
[7] = tested on: Saccharomyces cerevisiae; test: Antimicrobial activity against Saccharomyces cerevisiae AY14 by microdilution assay; format: functional; how it was run: as §1
[8] = tested on: Candida tropicalis; test: Antimicrobial activity against Candida tropicalis IAM 4965 using alamar blue stain by microdilution assay; format: functional
How it was run: (§2)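 Modified CLSI microdilution in RPMI 1640 with 0.165 M MOPS, plus alamar blue redox indicator. Inoculum was 1 × 10³ to 1 × 10⁴ cells/mL and incubation ran 18–72 h, both set per strain by growth speed, at 30 °C. OD570 was read and MIC-2 taken as the lowest concentration giving 50% absorbance reduction versus the drug-free control.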

[9] = tested on: Saccharomyces cerevisiae; test: Antimicrobial activity against Saccharomyces cerevisiae AY14 using alamar blue stain by microdilution assay; format: functional; how it was run: as §2
[10] = tested on: Nakaseomyces glabratus; test: Antimicrobial activity against Candida glabrata ATCC 48435 using alamar blue stain by microdilution assay; format: functional; how it was run: as §2
[11] = Octanol-phosphate buffered saline partition coefficient, log D of the compound at pH 6.8; format: physicochemical
How it was run: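 Shake partition between 1-octanol and phosphate-buffered saline at pH 6.8. Layers were separated by centrifugation at 3000 rpm for 10 min, and each layer was assayed by LC/MS on a C18 column with an ammonium acetate (pH 4.5)/acetic acid–acetonitrile gradient. Log D was computed from the partition coefficient.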

[12] = tested on: Candida albicans; test: Antimicrobial activity against Candida albicans ATCC 24433 using alamar blue stain by microdilution assay; format: functional; how it was run: as §2
[13] = tested on: Pichia kudriavzevii; test: Antimicrobial activity against Candida krusei ATCC 44507 using alamar blue stain by microdilution assay; format: functional; how it was run: as §2

SMILES | MIC [1] [µg/mL] | Stability [2] [%] | MIC [3] [µg/mL] | MIC [4] [µg/mL] | solubility [5] [µg/mL] | MIC [6] [µg/mL] | MIC [7] [µg/mL] | MIC [8] [µg/mL] | MIC [9] [µg/mL] | MIC [10] [µg/mL] | logD [11] | MIC [12] [µg/mL] | MIC [13] [µg/mL]
OC(Cn1cncn1)(Cn1cncn1)c1ccc(F)cc1F [FLUCONAZOLE] | 2 (≈ 6.53 µM) | 96 | 0.25 (≈ 0.816 µM) | 0.25 (≈ 0.816 µM) | > 2000 | 16 (≈ 52.2 µM) | 4 (≈ 13.1 µM) | – | – | – | – | – | –
CCc1nc2c(C#N)c(C)c(-c3ccccc3)c(N3CC[C@H](N(C)C)C3)n2n1 | – | 54 | – | – | 228 (≈ 609 µM) | – | – | 1 (≈ 2.67 µM) | 0.063 (≈ 0.168 µM) | 0.125 (≈ 0.334 µM) | 2.1 | > 4 | > 4
Cc1c(-c2ccccc2)c(N2CC[C@H](N(C)C)C2)n2nc(C(C)(C)C)cc2c1C#N | – | 12 | – | – | < 2 | – | – | 1 (≈ 2.49 µM) | 1 (≈ 2.49 µM) | 1 (≈ 2.49 µM) | 4.8 | 4 (≈ 9.96 µM) | 4 (≈ 9.96 µM)
Cc1c(-c2ccccc2)c(N2CC[C@H](N(C)C)C2)n2nc(-c3ccccc3)nc2c1C#N | > 128 | – | > 128 | > 128 | – | > 128 | > 128 | – | – | – | – | – | –
Cc1cn2c(N3CC[C@H](N(C)C)C3)c(-c3ccccc3)c(C)c(C#N)c2n1 | – | 71 | – | – | 356 (≈ 990 µM) | – | – | > 4 | 1 (≈ 2.78 µM) | 0.5 (≈ 1.39 µM) | 1.9 | > 4 | > 4
Cc1nc2c(C#N)c(C)c(-c3ccccc3)c(N3CC[C@H](N(C)C)C3)n2n1 | 2 (≈ 5.55 µM) | 84 | > 128 | > 128 | 376 (≈ 1040 µM) | > 128 | 8 (≈ 22.2 µM) | – | – | – | 1.7 | – | –
CCCCc1nc2c(C#N)c(C)c(-c3ccccc3)c(N3CC[C@H](N(C)C)C3)n2n1 | 1 (≈ 2.48 µM) | 5 | > 64 | > 128 | 33 (≈ 82 µM) | > 64 | 2 (≈ 4.97 µM) | – | – | – | 3.2 | – | –
Cc1c(-c2ccccc2)c(N2CC[C@H](N(C)C)C2)n2nc(C3CC3)nc2c1C#N | – | 48 | – | – | 57 (≈ 147 µM) | – | – | 1 (≈ 2.59 µM) | 0.032 (≈ 0.0828 µM) | 0.063 (≈ 0.163 µM) | 2.4 | > 4 | > 4
Cc1c(-c2ccccc2)c(N2CC[C@H](N(C)C)C2)n2c(nc3ccccc32)c1C#N | ≤ 0.125 | 29 | 0.5 (≈ 1.26 µM) | > 128 | 5.3 (≈ 13.4 µM) | ≤ 0.125 | ≤ 0.125 | – | – | – | 3.1 | – | –
CCCCc1c(C)c(C#N)c2nc3ccccc3n2c1N1CC[C@H](N(C)C)C1 | ≤ 0.125 | 57 | 0.5 (≈ 1.33 µM) | > 128 | 26 (≈ 69.2 µM) | 0.5 (≈ 1.33 µM) | 0.25 (≈ 0.666 µM) | – | – | – | 3.2 | – | –
Cc1c(-c2ccccc2)c(N2CC[C@H](N(C)C)C2)n2cc(C(C)(C)C)nc2c1C#N | – | 16 | – | – | 27 (≈ 67.2 µM) | – | – | 4 (≈ 9.96 µM) | 0.125 (≈ 0.311 µM) | 0.25 (≈ 0.623 µM) | 3 | 4 (≈ 9.96 µM) | 4 (≈ 9.96 µM)
Cc1c(-c2ccccc2)c(N2CC[C@H](N(C)C)C2)n2nc(C(C)(C)COCc3ccccc3)nc2c1C#N | – | 9 | – | – | < 3 | – | – | 0.125 (≈ 0.246 µM) | 0.063 (≈ 0.124 µM) | 0.125 (≈ 0.246 µM) | 3.8 | > 4 | > 4
CCN(CC)CCNc1c(-c2ccccc2)c(C)c(C#N)c2nc(C(C)(C)C)nn12 | 0.5 (≈ 1.24 µM) | 10 | > 128 | > 128 | 2 (≈ 4.94 µM) | > 128 | 0.5 (≈ 1.24 µM) | – | – | – | 3.3 | – | –
Cc1c(-c2ccccc2)c(N2CC[C@H](N(C)C)C2)n2nc(C(C)(C)CO)nc2c1C#N | – | 64 | – | – | 140 (≈ 334 µM) | – | – | 0.25 (≈ 0.597 µM) | 0.125 (≈ 0.299 µM) | 0.25 (≈ 0.597 µM) | 1.8 | > 4 | > 4
Cc1c(-c2ccccc2)c(N2CC[C@H](N(C)C)C2)n2nc(C(C)(C)C)nc2c1C#N | ≤ 0.125 | 9 | 2 (≈ 4.97 µM) | > 128 | 16 (≈ 39.7 µM) | 16 (≈ 39.7 µM) | ≤ 0.125 | 0.25 (≈ 0.621 µM) | 0.063 (≈ 0.157 µM) | 0.063 (≈ 0.157 µM) | 3.1 | > 4 | > 4
CCCCc1c(C)c(C#N)c2nc(C(C)(C)C)nn2c1N1CC[C@H](N(C)C)C1 | 32 (≈ 83.6 µM) | 11 | > 128 | > 128 | 146 (≈ 382 µM) | > 128 | 64 (≈ 167 µM) | – | – | – | 3.2 | – | –
